{"source": "ChEMBL document CHEMBL1135602", "about": "(J Med Chem, 2002)", "data": [{"tested_on": "Plasmodium falciparum", "experiment": "IC50 ratio against Plasmodium falciparum K1CB1/TM4", "format": "functional", "values": [{"smiles": "COc1cc(Cc2cnc(N)nc2N)cc(OC)c1OCc1ccccc1", "Ratio": 7.1}, {"smiles": "COC(=O)CCCc1nc(N)nc(N)c1-c1ccc(Cl)cc1", "Ratio": 557.5}, {"smiles": "CCc1nc(N)nc(N)c1-c1ccc(Cl)c(Cl)c1", "note": "[ETOPRINE]", "Ratio": 290}, {"smiles": "COC(=O)CCCc1nc(N)nc(N)c1-c1cccc(Cl)c1", "Ratio": 45.4}, {"smiles": "Nc1ncc(-c2ccc(Cl)cc2)c(N)n1", "Ratio": 11.4}, {"smiles": "CCOc1c(Br)cc(-c2c(N)nc(N)nc2CC)cc1Br", "Ratio": 4.7}, {"smiles": "CCc1nc(N)nc(N)c1-c1ccc2c(c1)OCO2", "Ratio": 53.8}]}, {"tested_on": "Bifunctional dihydrofolate reductase-thymidylate synthase (Plasmodium falciparum K1), P13922 [UNDEFINED MUTATION]", "sequence (P13922 whole entry, looked up, stated change not applied)": "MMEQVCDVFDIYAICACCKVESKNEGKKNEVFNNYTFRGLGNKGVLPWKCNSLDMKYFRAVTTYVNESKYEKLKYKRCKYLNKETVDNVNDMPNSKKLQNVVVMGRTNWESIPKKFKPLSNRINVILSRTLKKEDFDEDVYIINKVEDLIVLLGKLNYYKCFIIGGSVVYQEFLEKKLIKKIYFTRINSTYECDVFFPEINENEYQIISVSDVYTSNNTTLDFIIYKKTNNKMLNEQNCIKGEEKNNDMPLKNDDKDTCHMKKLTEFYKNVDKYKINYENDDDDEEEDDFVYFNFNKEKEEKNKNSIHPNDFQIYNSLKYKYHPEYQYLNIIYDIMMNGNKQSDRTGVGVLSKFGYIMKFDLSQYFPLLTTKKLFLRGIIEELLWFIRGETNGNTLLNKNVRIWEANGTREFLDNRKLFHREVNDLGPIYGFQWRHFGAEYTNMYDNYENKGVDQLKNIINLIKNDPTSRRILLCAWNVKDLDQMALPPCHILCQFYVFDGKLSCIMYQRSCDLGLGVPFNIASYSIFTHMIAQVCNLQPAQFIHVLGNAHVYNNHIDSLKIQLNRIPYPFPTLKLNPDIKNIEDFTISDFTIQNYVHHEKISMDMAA", "experiment": "Ratio of Inhibition of the S108N mutant of dihydrofolate reductase (DHFR) to inhibition of wild type dihydrofolate reductase.", "values": [{"smiles": "COC(=O)CCCc1nc(N)nc(N)c1-c1ccc(Cl)cc1", "Ratio": 56.3}, {"smiles": "CCc1nc(N)nc(N)c1-c1ccc(Cl)c(Cl)c1", "note": "[ETOPRINE]", "Ratio": 9}, {"smiles": "COC(=O)CCCc1nc(N)nc(N)c1-c1cccc(Cl)c1", "Ratio": 3.4}, {"smiles": "Nc1ncc(-c2ccc(Cl)cc2)c(N)n1", "Ratio": 154}, {"smiles": "CCOc1c(Br)cc(-c2c(N)nc(N)nc2CC)cc1Br", "Ratio": 59.3}, {"smiles": "CCc1nc(N)nc(N)c1-c1ccc2c(c1)OCO2", "Ratio": 15.6}]}, {"target": "Bifunctional dihydrofolate reductase-thymidylate synthase (Plasmodium falciparum K1, UniProt P13922, S108N)", "sequence (P13922 whole entry, looked up, stated change not applied)": "as above", "experiment": "Inhibition of the S108N mutant of dihydrofolate reductase (DHFR)", "how_it_was_run": "(§1)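 Assay at 25 °C: 50 mM TES pH 7.0, 75 mM β-mercaptoethanol, 1 mg/mL BSA, 100 µM H2folate and 100 µM NADPH. NADPH oxidation followed at 340 nm. Ki derived from IC50 as Ki(1+[S]/Km), assuming competitive inhibition.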", "units": {"Ki": "nM"}, "values": [{"smiles": "COc1cc(Cc2cnc(N)nc2N)cc(OC)c1OCc1ccccc1", "Ki": 61.9}, {"smiles": "COC(=O)CCCc1nc(N)nc(N)c1-c1ccc(Cl)cc1", "Ki": 16.9}, {"smiles": "CCc1nc(N)nc(N)c1-c1ccc(Cl)c(Cl)c1", "note": "[ETOPRINE]", "Ki": 9}, {"smiles": "COC(=O)CCCc1nc(N)nc(N)c1-c1cccc(Cl)c1", "Ki": 1.7}, {"smiles": "Nc1ncc(-c2ccc(Cl)cc2)c(N)n1", "Ki": 369}, {"smiles": "CCOc1c(Br)cc(-c2c(N)nc(N)nc2CC)cc1Br", "Ki": 415}, {"smiles": "CCc1nc(N)nc(N)c1-c1ccc2c(c1)OCO2", "Ki": 17.2}]}, {"tested_on": "Plasmodium falciparum", "experiment": "In vitro antiplasmodial activity (IC50) against Plasmodium falciparum wtTM4/8.2", "format": "functional, organism-based", "units": {"IC50": "nM"}, "values": [{"smiles": "COc1cc(Cc2cnc(N)nc2N)cc(OC)c1OCc1ccccc1", "IC50": 4200}, {"smiles": "COC(=O)CCCc1nc(N)nc(N)c1-c1ccc(Cl)cc1", "IC50": 40}, {"smiles": "CCc1nc(N)nc(N)c1-c1ccc(Cl)c(Cl)c1", "note": "[ETOPRINE]", "IC50": 60}, {"smiles": "COC(=O)CCCc1nc(N)nc(N)c1-c1cccc(Cl)c1", "IC50": 800}, {"smiles": "Nc1ncc(-c2ccc(Cl)cc2)c(N)n1", "IC50": 2300}, {"smiles": "CCOc1c(Br)cc(-c2c(N)nc(N)nc2CC)cc1Br", "IC50": 3700}, {"smiles": "CCc1nc(N)nc(N)c1-c1ccc2c(c1)OCO2", "IC50": 400}]}, {"target": "Bifunctional dihydrofolate reductase-thymidylate synthase (Plasmodium falciparum K1, UniProt P13922)", "sequence (P13922 whole entry)": "as the sequence (P13922 whole entry, looked up, stated change not applied) above", "experiment": "Inhibition of the C59R+S108N mutant of dihydrofolate reductase (DHFR)", "how_it_was_run": "as §1", "units": {"Ki": "nM"}, "values": [{"smiles": "COc1cc(Cc2cnc(N)nc2N)cc(OC)c1OCc1ccccc1", "Ki": 71.9}, {"smiles": "COC(=O)CCCc1nc(N)nc(N)c1-c1ccc(Cl)cc1", "Ki": 27.4}, {"smiles": "CCc1nc(N)nc(N)c1-c1ccc(Cl)c(Cl)c1", "note": "[ETOPRINE]", "Ki": 12.6}, {"smiles": "COC(=O)CCCc1nc(N)nc(N)c1-c1cccc(Cl)c1", "Ki": 2.8}, {"smiles": "Nc1ncc(-c2ccc(Cl)cc2)c(N)n1", "Ki": 556}, {"smiles": "CCOc1c(Br)cc(-c2c(N)nc(N)nc2CC)cc1Br", "Ki": 535}, {"smiles": "CCc1nc(N)nc(N)c1-c1ccc2c(c1)OCO2", "Ki": 34.6}]}, {"tested_on": "Bifunctional dihydrofolate reductase-thymidylate synthase (Plasmodium falciparum K1), P13922 [UNDEFINED MUTATION]", "experiment": "Ratio of Inhibition of the C59R+S108N mutant of dihydrofolate reductase (DHFR) to inhibition of wild type dihydrofolate reductase.", "values": [{"smiles": "COC(=O)CCCc1nc(N)nc(N)c1-c1ccc(Cl)cc1", "Ratio": 91.3}, {"smiles": "CCc1nc(N)nc(N)c1-c1ccc(Cl)c(Cl)c1", "note": "[ETOPRINE]", "Ratio": 12.6}, {"smiles": "COC(=O)CCCc1nc(N)nc(N)c1-c1cccc(Cl)c1", "Ratio": 5.6}, {"smiles": "Nc1ncc(-c2ccc(Cl)cc2)c(N)n1", "Ratio": 232}, {"smiles": "CCOc1c(Br)cc(-c2c(N)nc(N)nc2CC)cc1Br", "Ratio": 76.3}, {"smiles": "CCc1nc(N)nc(N)c1-c1ccc2c(c1)OCO2", "Ratio": 31.5}]}, {"target": "Bifunctional dihydrofolate reductase-thymidylate synthase (Plasmodium falciparum K1) (UniProt P13922)", "sequence (P13922 whole entry, looked up)": "as the sequence (P13922 whole entry, looked up, stated change not applied) above", "experiment": "Inhibition of Plasmodium falciparum wild-type dihydrofolate reductase (DHFR) relative to Pyrimethamine.", "values": [{"smiles": "COC(=O)CCCc1nc(N)nc(N)c1-c1ccc(Cl)cc1", "Relative activity": 0.5}, {"smiles": "CCc1nc(N)nc(N)c1-c1ccc(Cl)c(Cl)c1", "note": "[ETOPRINE]", "Relative activity": 1.7}, {"smiles": "COC(=O)CCCc1nc(N)nc(N)c1-c1cccc(Cl)c1", "Relative activity": 0.8}, {"smiles": "Nc1ncc(-c2ccc(Cl)cc2)c(N)n1", "Relative activity": 4}, {"smiles": "CCOc1c(Br)cc(-c2c(N)nc(N)nc2CC)cc1Br", "Relative activity": 11.7}, {"smiles": "CCc1nc(N)nc(N)c1-c1ccc2c(c1)OCO2", "Relative activity": 1.8}]}, {"target": "Bifunctional dihydrofolate reductase-thymidylate synthase (Plasmodium falciparum K1) (UniProt P13922)", "experiment": "Inhibition of mutant C59R+S108N dihydrofolate reductase (DHFR) relative to Pyr", "values": [{"smiles": "COC(=O)CCCc1nc(N)nc(N)c1-c1ccc(Cl)cc1", "Relative activity": 0.5}, {"smiles": "CCc1nc(N)nc(N)c1-c1ccc(Cl)c(Cl)c1", "note": "[ETOPRINE]", "Relative activity": 0.2}, {"smiles": "Nc1ncc(-c2ccc(Cl)cc2)c(N)n1", "Relative activity": 10.3}, {"smiles": "CCOc1c(Br)cc(-c2c(N)nc(N)nc2CC)cc1Br", "Relative activity": 9.9}, {"smiles": "CCc1nc(N)nc(N)c1-c1ccc2c(c1)OCO2", "Relative activity": 0.6}]}, {"target": "Bifunctional dihydrofolate reductase-thymidylate synthase (Plasmodium falciparum K1) (UniProt P13922)", "experiment": "Inhibition of mutant S108N dihydrofolate reductase (DHFR) relative to Pyr", "values": [{"smiles": "COC(=O)CCCc1nc(N)nc(N)c1-c1ccc(Cl)cc1", "Relative activity": 0.6}, {"smiles": "CCc1nc(N)nc(N)c1-c1ccc(Cl)c(Cl)c1", "note": "[ETOPRINE]", "Relative activity": 0.3}, {"smiles": "Nc1ncc(-c2ccc(Cl)cc2)c(N)n1", "Relative activity": 12.9}, {"smiles": "CCOc1c(Br)cc(-c2c(N)nc(N)nc2CC)cc1Br", "Relative activity": 14.5}, {"smiles": "CCc1nc(N)nc(N)c1-c1ccc2c(c1)OCO2", "Relative activity": 0.6}]}]}
